Results: ChEMBL document CHEMBL5674889, “Enhanced JunD/RSK3 signalling due to loss of BRD4/FOXD3/miR-548d-3p axis determines BET inhibition resistance” (2020)
Calls of active or inactive are those of the source. The rule behind the calls is not given here.

What was measured:
MDA-MB-231 [1] = assay: Effect on human JUND-knockdown MDA-MB-231 cells assessed as reduction of RSK3 protein expression at 1 uM by Western blot analysis; format: functional, cell-based
In short: (§1)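 RSK3 and JunD were probed by western blot in JUND-knockdown or JUND-overexpressing stable clones and their controls, all selected with puromycin 1.0 μg/ml. Antibodies used at 1:1000.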

MDA-MB-231 [2] = assay: Antiproliferative activity in human RPS6KA2-knockdown MDA-MB-231 cells assessed as cell viability at 1 uM for 48 hrs by CellTiter-Glo luminescent cell viability assay; format: functional, cell-based
In short: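 CellTiter-Glo viability: stable overexpressing or shRNA clones (puromycin 1.0 μg/ml selection) seeded 3000 cells/well, adhered overnight, then exposed to 1 μM for 48 h. Luminescence is background-subtracted and normalised to DMSO-treated control. Triplicates, mean ± SD, one-way ANOVA. MDA-MB-231 cells are kept in DMEM and BT549 in RPMI-1640, each with 10% FBS.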

MDA-MB-231 [3] = assay: Effect on human MDA-MB-231 cells assessed as RSK3 […] expression at 1 uM for 24 hrs by Western blot analysis; format: functional, cell-based
BT-549 [4] = assay: Antiproliferative activity in human BT-549 cells assessed as cell growth in the presence of lapatinib at 1 uM by CellTiter-Glo luminescent cell viability assay; format: functional, cell-based
In short: (§2)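 BLBC cells seeded at 3000/well, adhered overnight, then exposed to JQ1 (1 μM) with or without an EGFR inhibitor (1 μM) for 48 h; control and RPS6KA2-shRNA clones tested. Viability by CellTiter-Glo luminescence, background-subtracted and normalized to DMSO-treated control; triplicates, mean ± SD, one-way ANOVA against JQ1 alone.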

MDA-MB-231 [5] = assay: Effect on human JUND-overexpressing MDA-MB-231 cells assessed as RSK3 protein expression at 1 uM by Western blot analysis; format: functional, cell-based; in short: as §1
MDA-MB-231 [6] = assay: Antiproliferative activity in human FOXD3-knockdown MDA-MB-231 cells co-silenced with shRNA of RPS6KA2 assessed as cell growth at 1 uM by CCK-8 assay; format: functional, cell-based
MDA-MB-231 [7] = assay: Downregulation of miR-548d-3p expression in human MDA-MB-231 cells at 1 uM by real-time PCR analysis; format: functional, cell-based
MDA-MB-231 [8] = assay: Effect on induction of RPS6KA2 transcription in human MDA-MB-231 cells assessed as JunD protein expression at 1 uM for 24 hrs by Western blot analysis; format: functional, cell-based
BT-549 [9] = assay: Effect on human BT-549 cells assessed as miR-548d-5p expression at 1 uM by real-time PCR analysis; format: functional, cell-based
BT-549 [10] = assay: Antiproliferative activity in human RPS6KA2-knockdown BT-549 cells assessed as inhibited cell growth at 1 uM for 48 hrs by CCK-8 assay; format: functional, cell-based
MDA-MB-231 [11] = assay: Antiproliferative activity in human MDA-MB-231 cells assessed as cell growth in the presence of osimertinib at 1 uM by CellTiter-Glo luminescent cell viability assay; format: functional, cell-based; in short: as §2
MDA-MB-231 [12] = assay: Antiproliferative activity in human MDA-MB-231 cells assessed as cell growth in the presence of gefitinib at 1 uM by CellTiter-Glo luminescent cell viability assay; format: functional, cell-based; in short: as §2
BT-549 [13] = assay: Effect on JUND dependent RPS6KA2 transcription in human JUND-knockdown BT-549 cells assessed reduction in transcription level at 1 uM by ChIP-RT-PCR analysis; format: functional, cell-based
In short: (§3)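 ChIP-qPCR used ~1 × 10^6 cross-linked JUND-knockdown or control cells treated with DMSO or 1 μM for 6 h. Immunoprecipitated DNA was quantified by real-time PCR with primers specific to the RPS6KA2 enhancer. Non-specific primers downstream of the gene 3′ end served as control.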

BT-549 [14] = assay: Antiproliferative activity in human BT-549 cells assessed as cell growth in the presence of erlotinib at 1 uM by CellTiter-Glo luminescent cell viability assay; format: functional, cell-based; in short: as §2
BT-549 [15] = assay: Antiproliferative activity in human FOXD3-knockdown BT-549 cells assessed as cell growth at 1 uM by CCK-8 assay; format: functional, cell-based
BT-549 [16] = assay: Antiproliferative activity in human FOXD3-knockdown BT-549 cells co-silenced with shRNA of RPS6KA2 assessed as cell growth at 1 uM by CCK-8 assay; format: functional, cell-based
MDA-MB-231 [17] = assay: Effect on JUND dependent RPS6KA2 transcription in human JUND-knockdown MDA-MB-231 cells assessed reduction in transcription level at 1 uM by ChIP-RT-PCR analysis; format: functional, cell-based; in short: as §3
MDA-MB-231 [18] = assay: Effect on JUND dependent RPS6KA2 transcription in human JUND-knockdown MDA-MB-231 cells assessed reduction in transcription level at 1 uM by EMSA analysis; format: functional, cell-based
BT-549 [19] = assay: Effect on human JUND-overexpressing BT-549 cells assessed as RSK3 protein expression at 1 uM by Western blot analysis; format: functional, cell-based; in short: as §1
MDA-MB-231 [20] = assay: Antiproliferative activity in human RPS6KA2 expressed in JUND knock-down MDA-MB-231 cells assessed as inhibition of cell growth at 1 uM by CCK-8 assay; format: functional, cell-based
MDA-MB-231 [21] = assay: Antiproliferative activity in human MDA-MB-231 cells assessed as cell growth in the presence of erlotinib at 1 uM by CellTiter-Glo luminescent cell viability assay; format: functional, cell-based; in short: as §2
BT-549 [22] = assay: Antiproliferative activity in human BT-549 cells assessed as cell growth in the presence of miR-548d-3p at 1 uM by CCK-8 assay; format: functional, cell-based
In short: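 BLBC cells transfected with miR-548d-3p mimic or inhibitor, with or without JQ1; growth read by CCK-8 assay relative to DMSO-treated control, seeded at 3000/well. Triplicates, mean ± SD, one-way ANOVA.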

MDA-MB-231 [23] = assay: Induction of apoptosis in human MDA-MB-231 cells over expressing RSK3 assessed as necrotic cells at 1 uM by Annexin V-FITC flow cytometric analysis (reference value: 3.51%); format: functional
In short: (§4)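 Stable clones (vector, RSK3-overexpressing or RPS6KA2-knockdown) treated ± JQ1 1 μM. Cells washed twice in PBS, resuspended at 1 × 10^6 cells/ml in binding buffer, stained with Annexin V-FITC and propidium iodide for 10 min at room temperature in the dark, then read by flow cytometry. Three independent experiments; one-way ANOVA.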

BT-549 [24] = assay: Effect on human BT-549 cells assessed as RSK3 […] expression at 1 uM for 24 hrs by Western blot analysis; format: functional, cell-based
MDA-MB-231 [25] = assay: Effect on human BRD4-knockdown MDA-MB-231 cells assessed as miR-548d-3p expression at 1 uM by real-time PCR analysis; format: functional, cell-based
MDA-MB-231 [26] = assay: Antiproliferative activity in human RPS6KA2-knockdown MDA-MB-231 cells assessed as cell growth at 1 uM by CCK-8 assay; format: functional, cell-based
MDA-MB-231 [27] = assay: Induction of apoptosis in human MDA-MB-231 cells expressing vector control assessed as late apoptotic cells at 1 uM by Annexin V-FITC flow cytometric analysis (reference value: 2.4%); format: functional; in short: as §4
BT-549 [28] = assay: Induction of apoptosis in human RPS6KA2-knockdown BT-549 cells at 1 uM by FACS assay; format: functional, cell-based; in short: as §4
HEK-293T = assay: Effect on human HEK293T cells transfected with FOXD3 assessed as decrease in luciferase activity at 1 uM for 6 hrs by Luciferase reporter assay; format: functional, cell-based

In the case of `Cc1sc2c(c1C)C(c1ccc(Cl)cc1)=N[C@@H](CC(=O)OC(C)(C)C)c1nnc(C)n1-2`, the Activity (MDA-MB-231 [1]) is reported as “Active”, the Activity (MDA-MB-231 [2]) is reported as “Active” and the Activity (MDA-MB-231 [3]) is reported as “Active”. For the same compound, the Activity (BT-549 [4]) was “Active”, the Activity (MDA-MB-231 [5]) was “Active” and the Activity (MDA-MB-231 [6]) was “Active”. The Activity (MDA-MB-231 [7]) was “Active”, the Activity (MDA-MB-231 [8]) was “Active” and the Activity (BT-549 [9]) was “Active”. For the same compound, the Activity (BT-549 [10]) was “Active”, the Activity (MDA-MB-231 [11]) was “Active” and the Activity (MDA-MB-231 [12]) was “Active”. For the same compound, the Activity (BT-549 [13]) was “Active”, the Activity (BT-549 [14]) was “Active” and the Activity (BT-549 [15]) was “Active”. The Activity (BT-549 [16]) was “Active”, the Activity (MDA-MB-231 [17]) was “Active” and the Activity (MDA-MB-231 [18]) was “Active”. For the same compound, the Activity (BT-549 [19]) was “Active”, the Activity (MDA-MB-231 [20]) was “Active” and the Activity (MDA-MB-231 [21]) was “Active”. The Activity (BT-549 [22]) was “Active”, the Activity (MDA-MB-231 [23]) was 1.67% and the Activity (BT-549 [24]) was “Active”. For the same compound, the Activity (MDA-MB-231 [25]) was “Active”, the Activity (MDA-MB-231 [26]) was “Active” and the Activity (MDA-MB-231 [27]) was 5.48%. The Activity (BT-549 [28]) was “Active” and the Activity (HEK-293T) was “Active”.
